In data set [1] the test system is Bacillus cereus. Description: Antibacterial activity against Bacillus cereus MTCC 430 after 24 hrs by spectrophotometry. The class given is functional. The note with it: MTCC 430, 24 h. In outline:
(§1)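 Strains grown on nutrient agar at 37 °C for 24 h, suspended in normal saline with 0.05% Tween 20 to about […] cells/mL (0.5 McFarland). Broth microdilution per NCCLS in Mueller Hinton broth. Compounds dissolved in DMSO at 1 mg/mL (stock), serially two-fold diluted. Growth, drug and negative controls included. Incubation at 35 °C, moist and dark; MIC read spectrophotometrically at 24 h.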

Data set [2] concerns Klebsiella pneumoniae. Description: Antibacterial activity against Klebsiella pneumoniae ATCC 27736 after 24 hrs by spectrophotometry. The class given is functional. The conditions noted are these: ATCC 27736, 24 h. In outline: as §1
Data set [3] deals with Enterococcus faecalis. Briefly: Antibacterial activity against Enterococcus faecalis MTCC439 after 24 hrs by spectrophotometry. The note with it: MTCC439, 24 h. The class given is functional. In outline:
as §1

The test system of data set [4] is L929. Description: Cytotoxicity against mouse L929 cells assessed as cell viability after 24 hrs by MTT assay. The class given is cell-based. The conditions noted are these: l929, 24 h. The essentials:
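Mouse fibroblast L929 cells seeded at 1 × 10³ cells per well in DMEM under humidified 5% CO₂. Medium switched to serum-free DMEM at 90% confluency (5 h). Cells exposed 24 h to a two-fold series ([…], then 12.5 down to 0.09). MTT read-out: absorbance at 570 minus 630 nm taken as the viability index.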
Background: Formazan colour is commonly taken as a measure of viable cells.

Data set [5] has as its system L929. Description: Cytotoxicity against mouse L929 cells assessed as change in morphology at 0.09 ug/ml after 24 hrs by phase contrast microscopy. Format: cell-based. The note with it: l929, 24 h. The essentials: (§2)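 L929 fibroblasts in DMEM under 5% CO₂, switched to serum-free DMEM at 90% confluency, then exposed to compound for 24 h. Cells were fixed in the wells and stained with Giemsa for 30 min at 37 °C. Morphology was examined by phase contrast microscopy against untreated control cells.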

In data set [6] the test system is Staphylococcus aureus. Briefly: Antibacterial activity against methicillin resistant Staphylococcus aureus ATCC 70069 after 24 hrs by spectrophotometry. Format: functional. The conditions noted are these: ATCC 70069, 24 h. In outline:
(§3)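 Strains grown on nutrient agar at 37 °C for 24 h, then suspended in normal saline with 0.05% Tween 20 at about […] cells/mL (0.5 McFarland). Broth microdilution in Mueller Hinton broth per NCCLS. DMSO stock 1 mg/mL diluted into broth, then two-fold serial dilutions. Plates incubated at 35 °C in a moist, dark chamber. MIC read spectrophotometrically at 24 h.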

The test system of data set [7] is Staphylococcus aureus. Briefly: Antibacterial activity against […] Staphylococcus aureus ATCC 25923 after 24 hrs by spectrophotometry. The note with it: ATCC 25923, 24 h. The class given is functional. In outline: as §3
Data set [8] deals with L929. Briefly: Cytotoxicity against mouse L929 cells assessed as change in morphology at 50 ug/ml after 24 hrs by phase contrast microscopy. Format: cell-based. The note with it: l929, 24 h. The essentials:
as §2

Data set [9] has as its system Streptococcus pyogenes. Briefly: Antibacterial activity against Streptococcus pyogenes after 24 hrs by spectrophotometry. Format: functional. In outline: as §1
In data set [10] the test system is Staphylococcus aureus. Description: Antibacterial activity against […] Staphylococcus aureus ATCC 29213 after 24 hrs by spectrophotometry. Format: functional. The conditions noted are these: ATCC 29213, 24 h. The essentials: as §3

Converted amounts (≈) assume the structure as drawn. Where only a bound is given, the exact number is not on record here.

As to `CC(=O)NC[C@H]1CN(c2ccc(N3CCN(CCn4c([N+](=O)[O-])cnc4C)CC3)c(F)c2)C(=O)O1`, the MIC stood at 0.097 µg/mL (≈ 0.198 µM) in data set [1]; 0.78 µg/mL (≈ 1.59 µM) in [2]; 3.12 µg/mL (≈ 6.37 µM) in data set [3]; 0.78 µg/mL (≈ 1.59 µM) in data set [6]; 3.12 µg/mL (≈ 6.37 µM) in data set [7]; 0.78 µg/mL (≈ 1.59 µM) in data set [9]. The compound also yielded an MIC in [10] of 3.12 µg/mL (≈ 6.37 µM). For the same compound, the Activity entry in data set [4] is given as “Toxic”; in data set [5], “Non-toxic”; in [8] it was “Toxic”.
On to `CC(=O)NC[C@H]1CN(c2ccc(N3CCN(C(=O)Cn4cnc([N+](=O)[O-])c4)CC3)c(F)c2)C(=O)O1`, for which the MIC in data set [1] is 6.25 µg/mL (≈ 12.8 µM); in data set [2], 25 µg/mL (≈ 51.1 µM); in data set [3] it was 25 µg/mL (≈ 51.1 µM); in [6], 3.12 µg/mL (≈ 6.37 µM); in data set [7], 12.5 µg/mL (≈ 25.5 µM); in [9], 1.56 µg/mL (≈ 3.19 µM). For the same compound, in [10], the MIC was found to be 12.5 µg/mL (≈ 25.5 µM).
Regarding `CC(=O)NC[C@H]1CN(c2ccc(N3CCN(CCCn4ccnc4[N+](=O)[O-])CC3)c(F)c2)C(=O)O1`, the MIC in data set [1] amounted to 6.25 µg/mL (≈ 12.8 µM); in data set [2], 0.78 µg/mL (≈ 1.59 µM); in data set [3], 12.5 µg/mL (≈ 25.5 µM); in data set [6], 6.25 µg/mL (≈ 12.8 µM); in data set [7], 6.25 µg/mL (≈ 12.8 µM); in [9] it was 0.78 µg/mL (≈ 1.59 µM). This compound came in with an MIC in [10] of 12.5 µg/mL (≈ 25.5 µM).
For the compound `CC(=O)NC[C@H]1CN(c2ccc(N3CCN(CC(O)Cn4c([N+](=O)[O-])cnc4C)CC3)c(F)c2)C(=O)O1` (stereo partly specified), the MIC is 0.78 µg/mL (≈ 1.5 µM) in [1]; more than 50 µg/mL in data set [2]; 1.56 µg/mL (≈ 3 µM) in data set [3]; 0.39 µg/mL (≈ 0.751 µM) in [6]; 3.12 µg/mL (≈ 6.01 µM) in data set [7]; 0.39 µg/mL (≈ 0.751 µM) in data set [9]. The compound further registered an MIC in data set [10] of 1.56 µg/mL (≈ 3 µM).
In the case of `CC(=O)NC[C@H]1CN(c2ccc(N3CCOCC3)c(F)c2)C(=O)O1` [LINEZOLID], the MIC in [1] is 0.78 µg/mL (≈ 2.31 µM); in [2], 1.56 µg/mL (≈ 4.62 µM); in data set [3] it was 3.12 µg/mL (≈ 9.25 µM); in [6] it was 1.56 µg/mL (≈ 4.62 µM); in data set [7] it was 1.56 µg/mL (≈ 4.62 µM); in [9], 1.56 µg/mL (≈ 4.62 µM). Further, inhibition of growth in data set [10] (MIC) required 3.12 µg/mL (≈ 9.25 µM).
Turning to `CN[C@H](CC(C)C)C(=O)N[C@H]1C(=O)N[C@@H](CC(N)=O)C(=O)N[C@H]2C(=O)N[C@H]3C(=O)N[C@H](C(=O)N[C@H](C(=O)O)c4cc(O)cc(O)c4-c4cc3ccc4O)[C@H](O)c3ccc(c(Cl)c3)Oc3cc2cc(c3O[C@@H]2O[C@H](CO)[C@@H](O)[C@H](O)[C@H]2O[C@H]2C[C@](C)(N)[C@H](O)[C@H](C)O2)Oc2ccc(cc2Cl)[C@H]1O` [VANCOMYCIN], the MIC in data set [1] worked out at 0.19 µg/mL (≈ 0.131 µM); in data set [3] it was 0.78 µg/mL (≈ 0.538 µM); in [6], 6.25 µg/mL (≈ 4.31 µM); in data set [7], 0.39 µg/mL (≈ 0.269 µM); in data set [9], 0.39 µg/mL (≈ 0.269 µM); in data set [10], 1.56 µg/mL (≈ 1.08 µM).
As for `CC(=O)NC[C@H]1CN(c2ccc(N3CCN(CC(O)Cn4cnc([N+](=O)[O-])c4)CC3)c(F)c2)C(=O)O1` (stereo partly specified), the MIC in data set [1] is 3.12 µg/mL (≈ 6.17 µM); in [2], more than 50 µg/mL; in data set [6] it was 6.25 µg/mL (≈ 12.4 µM); in data set [7], 6.25 µg/mL (≈ 12.4 µM); in data set [9], 3.12 µg/mL (≈ 6.17 µM); in data set [10] it was 12.5 µg/mL (≈ 24.7 µM).
Take `CC(=O)NC[C@H]1CN(c2ccc(N3CCN(C(=O)Cn4c([N+](=O)[O-])cnc4C)CC3)c(F)c2)C(=O)O1`: the MIC in [1] is 1.56 µg/mL (≈ 3.1 µM); in data set [2] it was 3.12 µg/mL (≈ 6.2 µM); in [3] it was 6.25 µg/mL (≈ 12.4 µM); in data set [6] it was 6.25 µg/mL (≈ 12.4 µM); in data set [7], 6.25 µg/mL (≈ 12.4 µM); in [9] it was 1.56 µg/mL (≈ 3.1 µM). The MIC in [10] was determined as 6.25 µg/mL (≈ 12.4 µM).
`CC(=O)NC[C@H]1CN(c2ccc(N3CCN(CCn4ccnc4[N+](=O)[O-])CC3)c(F)c2)C(=O)O1`: the MIC was found to be 0.78 µg/mL (≈ 1.64 µM) in data set [1]; 25 µg/mL (≈ 52.6 µM) in [2]; 25 µg/mL (≈ 52.6 µM) in [3]; 6.25 µg/mL (≈ 13.1 µM) in data set [6]; 12.5 µg/mL (≈ 26.3 µM) in [7]; 0.78 µg/mL (≈ 1.64 µM) in data set [9]. This compound also gave an MIC in [10] of 12.5 µg/mL (≈ 26.3 µM).
As to `CC(=O)NC[C@H]1CN(c2ccc(N3CCN(CCCn4cnc([N+](=O)[O-])c4)CC3)c(F)c2)C(=O)O1`, the MIC in data set [1] amounted to 0.78 µg/mL (≈ 1.59 µM); in [2] it was 0.78 µg/mL (≈ 1.59 µM); in data set [3] it was 0.78 µg/mL (≈ 1.59 µM); in data set [6], 0.78 µg/mL (≈ 1.59 µM); in data set [7], 0.78 µg/mL (≈ 1.59 µM); in [9] it was 0.39 µg/mL (≈ 0.797 µM). In data set [10], this compound registered an MIC of 0.78 µg/mL (≈ 1.59 µM). Further, the Activity entry in [4] was “Toxic”; in data set [5] it was “Non-toxic”; in [8], “Toxic”.
For `CC(=O)NC[C@H]1CN(c2ccc(N3CCN(CCCn4c([N+](=O)[O-])cnc4C)CC3)c(F)c2)C(=O)O1`, the MIC came out at 6.25 µg/mL (≈ 12.4 µM) in data set [1]; 1.56 µg/mL (≈ 3.1 µM) in data set [2]; 12.5 µg/mL (≈ 24.8 µM) in [3]; 6.25 µg/mL (≈ 12.4 µM) in data set [6]; 12.5 µg/mL (≈ 24.8 µM) in data set [7]; 1.56 µg/mL (≈ 3.1 µM) in data set [9]. In data set [10], the MIC was determined as 12.5 µg/mL (≈ 24.8 µM).

By MIC is commonly meant the lowest concentration that inhibits growth of the organism. Read a high MIC as weaker potency.

Source of the values: ChEMBL document CHEMBL1154728, “Synthesis of nitroimidazole derived oxazolidinones as antibacterial agents” (Eur J Med Chem, 2010).
